How the values were obtained:
Trypanosoma cruzi [1] = assay: Antitrypanosomal activity against Trypanosoma cruzi Tulahuen 2 epimastigotes assessed as inhibition of parasite growth at 25 uM relative to control; assay type: functional; conditions: read-out: GI
In short: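 Epimastigotes of T. cruzi Tulahuen 2 strain exposed to compound at 25 µM. Growth inhibition is given as percentage relative to untreated parasites. Values are means of three separate experiments, SD under 10%.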

Trypanosoma cruzi [2] = assay: Antitrypanosomal activity against Trypanosoma cruzi Tulahuen 2 epimastigotes; assay type: functional, organism-based
[3] = Octanol-water partition coefficient of the compound; assay type: physicochemical

| IC50 (Trypanosoma cruzi [2]) | logP [3] | SMILES | inhibition of growth at 25 µM (Trypanosoma cruzi [1]) |
| --- | --- | --- | --- |
| > 25 µM | 0.354 | COc1ccc2c(c1)[n+]([O-])c(C#N)c(-c1ccco1)[n+]2[O-] | 33.4% |
| 13.8 µM | 3.1 | N#Cc1c(-c2ccc(Cl)cc2)[n+]([O-])c2cc(Cl)c(Cl)cc2[n+]1[O-] | 89.8% |
| 14.3 µM | 1.97 | COc1ccc(-c2c(C#N)[n+]([O-])c3cc(F)ccc3[n+]2[O-])cc1 | 92.2% |
| 12.5 µM | 1.5 | N#Cc1c(-c2ccco2)[n+]([O-])c2ccc(C(F)(F)F)cc2[n+]1[O-] | 100% |
| 13.1 µM | 1.38 | N#Cc1c(-c2ccco2)[n+]([O-])c2cc(F)c(F)cc2[n+]1[O-] | 70.7% |
| 7.8 µM | 2.27 | N#Cc1c(-c2cccs2)[n+]([O-])c2ccc(C(F)(F)F)cc2[n+]1[O-] | 100% |
| 22.1 µM | 2.33 | Cc1cc2c(cc1C)[n+]([O-])c(-c1ccccc1)c(C#N)[n+]2[O-] | 97.4% |
| 9.2 µM | 3.22 | N#Cc1c(-c2ccc(Cl)cc2)[n+]([O-])c2ccc(C(F)(F)F)cc2[n+]1[O-] | 100% |
| 50 µM | 2.33 | Cc1ccc(-c2c(C#N)[n+]([O-])c3cc(C)ccc3[n+]2[O-])cc1 | 41.6% |
| 7.2 µM | 2.68 | N#Cc1c(-c2ccc(OC(F)(F)F)cc2)[n+]([O-])c2cc(Cl)c(Cl)cc2[n+]1[O-] | 82% |
| 9.2 µM | 2.79 | N#Cc1c(-c2ccc(OC(F)(F)F)cc2)[n+]([O-])c2ccc(C(F)(F)F)cc2[n+]1[O-] | 100% |
| 13.4 µM | 2.74 | N#Cc1c(-c2ccc(Cl)cc2)[n+]([O-])c2ccc(F)cc2[n+]1[O-] | 85.4% |
| 13.2 µM | 2.74 | N#Cc1c(-c2ccc(F)cc2)[n+]([O-])c2ccc(Cl)cc2[n+]1[O-] | 92.7% |

| SMILES | IC50 (Trypanosoma cruzi [2]) | logP [3] | inhibition of growth at 25 µM (Trypanosoma cruzi [1]) |
| --- | --- | --- | --- |
| N#Cc1c(NC(=O)c2ccco2)[n+]([O-])c2cc(F)c(F)cc2[n+]1[O-] | 19.2 µM | 0.868 | 53.1% |

Reference: ChEMBL document CHEMBL1208769, “Anti-T. cruzi activities and QSAR studies of 3-arylquinoxaline-2-carbonitrile di-N-oxides” (Bioorg Med Chem Lett, 2010)
